These results are taken from article PMC12799515 (Journal of Orthopaedic Translation, 2025).

The conditions of data set [1]: no reference given; cited from earlier work.
The test system of data set [2] is inTPCs. The data set is described as follows: ALP and ARS staining of inTPCs. The conditions noted are these: 1 μM CCCP or 5 μM CsA, vs vehicle; for ARS staining: four stimulation cycles; for ALP staining: three stimulation cycles. Type of data set: cell-based, C57BL/6 J mice. An outline of the steps: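 Mouse tendon cells were digested with collagenase, grown in low-glucose DMEM/15% FBS and used at passage 3–4. Each cycle was 2 days of ODM (high-glucose DMEM, 10−8 M dexamethasone, 50 μg/mL vitamin C, 10 mM β-glycerol phosphate, 10% FBS) with test compound or solvent, then 2 days of plain ODM. ALP: 3 cycles, 4% PFA 30 min, BCIP/NBT stain. ARS: 4 cycles, kit fixative 20 min. Positive ratio quantified by image analysis.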

Data set [3] concerns inTPCs. The data set is described as follows: Cell viability. Type of data set: cell-based, C57BL/6 J mice. The conditions noted are these: 1 μM CCCP or 5 μM CsA, 48 h. An outline of the steps: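 Mouse tendon cells (passage 3–4) were seeded in 96-well plates and exposed to test compound at varying concentrations (0, 0.1, 0.5, 1, 5, 10 μM for the inhibitor) for 48 h. They were then incubated with 10% CCK-8 at 37 °C for 1 h, and absorbance was read at 450 nm to calculate viability.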

For data set [4], the system named is mitophagy-related genes Pink1, Prkn, LC3b, p62 in inTPCs. The data set is described as follows: qRT–PCR of mitophagy-related genes in inTPCs. In kind it is cell-based, C57BL/6 J mice. The conditions noted are these: 1 μM CCCP or 5 μM CsA, three stimulation cycles in ODM, vs vehicle. An outline of the steps:
(§1)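 Mouse tendon cells (passage 3–4) received three 4-day cycles: 2 days of ODM containing test compound or equal-volume solvent, then 2 days of plain ODM. Transcripts were measured by SYBR Green qRT–PCR, normalised to Gapdh, with relative expression calculated by the 2−ΔΔCt method.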

The test system of data set [5] is OCN, RUNX2, ALP in inTPCs. Briefly: Western blotting of osteogenic-related proteins in inTPCs. Type of data set: cell-based, C57BL/6 J mice. As to conditions: for protein expression of OCN, RUNX2, ALP: 1 μM CCCP or 5 μM CsA, three stimulation cycles in ODM, vs vehicle. An outline of the steps:
(§2)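 Mouse tendon cells were treated in one of two ways: three 4-day cycles (2 days ODM with test compound or solvent, then 2 days plain ODM), or 2 days of osteogenic induction with 100 nM Slc25a4 siRNA (RNAiMAX) ±1 μM test compound added on day 2. Proteins were extracted in RIPA with protease/phosphatase inhibitors, heated to 100 °C for 10 min, separated by SDS-PAGE, transferred to PVDF, blocked with 5% milk and detected by ECL. Bands were quantified by densitometry.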
A general note: Immunoblotting shows a protein as a band on a membrane.

Data set [6] concerns ANT1 in inTPCs. The data set is described as follows: ANT1/Slc25a4 expression in inTPCs. The conditions noted are these: two days osteogenic induction, 1 μM CCCP. Type of data set: cell-based, C57BL/6 J mice. The procedure, abridged: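 Mouse tendon cells under 2 days of osteogenic induction were transfected with 100 nM Slc25a4 siRNA or control siRNA (RNAiMAX) for 2 days, with 1 μM test compound added on day 2. ANT1 protein was measured by western blot (RIPA lysis with protease/phosphatase inhibitors, 100 °C 10 min, SDS-PAGE, PVDF, 5% milk block, ECL, band densitometry). Slc25a4 mRNA was measured by SYBR qRT–PCR against Gapdh (2−ΔΔCt).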

Data set [7] has as its system PINK1, Parkin, LC3BⅡ, p62 in inTPCs. The data set is described as follows: Western blotting of mitophagy-related proteins in inTPCs. In kind it is cell-based, C57BL/6 J mice. The procedure, abridged: as §2
Data set [8] has as its system osteogenic-related genes Ocn, Runx2, Alpl in inTPCs. Briefly: qRT–PCR of osteogenic-related genes in inTPCs. In kind it is cell-based, C57BL/6 J mice. As to conditions: 1 μM CCCP or 5 μM CsA, three stimulation cycles in ODM, vs vehicle. An outline of the steps:
as §1

Data set [9] deals with inTPCs. The data set is described as follows: Apoptosis. In kind it is cell-based, C57BL/6 J mice. The conditions noted are these: 1 μM CCCP or 5 μM CsA.
For data set [10], the system named is mitophagy. The conditions noted are these: cited from earlier work.
Setting [11] is: two days osteogenic induction, 100 nM si-Slc25a4 two days, or 1 μM CCCP.
[12] abbreviates: 1 μM CCCP or 5 μM CsA, three stimulation cycles in ODM, vs vehicle.

`CO[C@H](C/C=C\C=C\CC/C=C/C[C@H](C)/C=C/C(=C\C(=O)O)CC(=O)O)/C(C)=C\C=C(/C)C(=O)O` [BKA, bongkrekic acid]: the “toxicity of ANT1 inhibitors” value in data set [1] is given as “toxic agents unsuitable for clinical use”.
In the case of `C=C1[C@@H]2CC[C@H]3[C@]4(C)C[C@H](O[C@@H]5O[C@H](CO)[C@@H](OS(=O)(=O)O)[C@H](OS(=O)(=O)O)[C@H]5OC(=O)CC(C)C)CC(C(=O)O)(C(=O)O)[C@H]4CC[C@]3(C2)[C@H]1O` [CATR, carboxyatractyloside], the “toxicity of ANT1 inhibitors” value in [1] is recorded as “toxic agents unsuitable for clinical use”.
On to `N#CC(C#N)=NNc1cccc(Cl)c1` [CCCP, carbonyl cyanide 3-chlorophenylhydrazone], for which, in data set [2], the ARS staining entry is reported as “increased” and the ALP staining result is “increased”. For the same molecule, in [3], the “cell viability (poisoning)” value is reported as “did not cause poisoning”. In addition, in [4], the “gene expression of Pink1, Prkn, LC3b” value is on record as “increased” and the p62 gene expression result is given as “suppressed”. In addition, in data set [5], the “protein expression of OCN, RUNX2, ALP” value was “upregulated”. The “protein expression of RUNX2, ALP” value in [5] (setting [11]) is listed as “promoted”. The ANT1 protein expression entry in data set [6] is given as “did not affect ANT1 expression”. In data set [7] (setting [12]), the p62 protein expression entry was “p62 suppression” and the “protein expression of PINK1, Parkin, LC3BⅡ” value (“protein expression of PINK1” below) is listed as “upregulated”. Besides, in [7] (setting [11]), the p62 protein expression entry is “suppressed” and the “protein expression of PINK1” value is listed as “promoted”. Also, the “gene expression of Ocn, Runx2, Alpl” value in [8] is “increased”. The apoptosis entry in data set [9] was “did not cause poisoning (Fig. 3A and B) or apoptosis”.
In the case of `OC1c2cc3ccc4cccc5ccc(c2C2OC2C1O)c3c45` (stereo not shown) [benzo(a)pyrene-7,8-dihydrodiol-9, 10-epoxide], in data set [10], the mitophagy result is listed as “suppressed”.
Take cyclosporin A [CsA]: in [2], the ARS staining entry is recorded as “reduced” and the ALP staining entry is “reduced”. In addition, in data set [4], the “gene expression of Pink1, Prkn, LC3b” value is given as “suppressed” and the p62 gene expression entry was “promoted”. Further, the “protein expression of OCN, RUNX2, ALP” value in [5] is reported as “downregulated”. In addition, in data set [7] (setting [12]), the p62 protein expression entry is on record as “p62 accumulation” and the “protein expression of PINK1” value was “downregulated”. Moreover, the “gene expression of Ocn, Runx2, Alpl” value in data set [8] was “suppressed”.
